This is a sample that favours compounds with a hit; in the whole collection about 1.6% have one here.
DAGLB inh = diacylglycerol lipase beta (human) inhibition | AID 504411 | inhibition, % at 5.17 µM | HEK293T DAGLB membrane lysate, EnzChek fluorogenic substrate | 340,000 compounds, 0.059% hits; in the data active = inhibition above about 34%
Target sequence (Q8NCG7 whole entry, looked up): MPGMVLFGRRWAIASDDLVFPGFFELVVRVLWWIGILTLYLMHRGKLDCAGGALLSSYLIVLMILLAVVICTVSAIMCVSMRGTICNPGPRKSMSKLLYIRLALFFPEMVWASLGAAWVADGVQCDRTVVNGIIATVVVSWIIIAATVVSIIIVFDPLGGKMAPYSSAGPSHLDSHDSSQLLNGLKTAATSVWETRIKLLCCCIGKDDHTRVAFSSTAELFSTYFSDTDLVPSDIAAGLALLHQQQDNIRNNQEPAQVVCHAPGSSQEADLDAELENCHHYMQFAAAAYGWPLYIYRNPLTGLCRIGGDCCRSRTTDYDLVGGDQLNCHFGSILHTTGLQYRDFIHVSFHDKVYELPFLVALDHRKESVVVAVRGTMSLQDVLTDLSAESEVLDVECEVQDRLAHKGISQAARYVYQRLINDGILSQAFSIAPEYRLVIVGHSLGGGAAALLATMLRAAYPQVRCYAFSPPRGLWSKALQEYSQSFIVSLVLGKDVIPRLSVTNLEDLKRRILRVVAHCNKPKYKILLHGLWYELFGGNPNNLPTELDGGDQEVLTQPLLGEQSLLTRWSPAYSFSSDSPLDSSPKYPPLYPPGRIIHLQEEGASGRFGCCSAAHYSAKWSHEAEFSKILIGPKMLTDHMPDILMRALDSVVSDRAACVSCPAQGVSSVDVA
HTRA1 inhibitor = HTRA1 (human) protease inhibition. 340,000 compounds, 0.5% hits. Q92743. inhibition, % at 5.96 µM. AID 504803. recombinant HTRA1, FP-rhodamine activity-based probe, fluorescence polarization; in the data active = inhibition above about 36%
SIAE primary = blocks human sialic acid acetylesterase | Q9HAT2 | SIAE FP-Rh probe binding, fluorescence polarization | inhibition, % at 9.66 µM | 370,000 compounds, 0.69% hits;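 active = inhibition above a cutoff: mean of compounds within the control limits plus 3 SD of those, cut at about 17% in these data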
TCR CD3 inh = blocks the human TCR-CD3 interaction; TAMRA-labeled TCR probe fluorescence, biochemical; inhibition, % at 9.4 µM; 360,000 compounds, 0.37% hits; AID 651800;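 also: recombinant mutant TCR 2C K166C tagged with TAMRA read by polarization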
mABHD4 FP = ABHD4 (mouse) inhibition, primary FP screen. AID 720543. Q8VD66. inhibition, % at 8.92 µM. purified mABHD4, FP-Rh probe fluorescence polarization. 370,000 compounds, 0.54% hits;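 active = inhibition exceeding the mean over every tested compound plus 3 SD, cut at about 30% in these data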
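Assay system: mABHD4 protein; medium: HEPES pH 7.0, NaCl, Pluronic buffer; dosing: 8.92 µM, single dose; schedule: 45 min + 60 min at 25 °C; signal: FP readout, ex 525 nm / em 598 nm; read-out: normalized percent inhibition of probe labeling; repeats: single replicate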
BSA TAMRA ctr = counter-screen for TCR-CD3 interaction inhibitors: BSA probe | shares compounds with TCR CD3 inh | TAMRA-labeled BSA probe fluorescence counterscreen | AID 652035 | 1,200 compounds, 10% hits | inhibition, % at 9.4 µM; in the data active = inhibition above about 23%
TCR-CD3 inh conf = TCR-CD3 interaction inhibition, confirmation; shares compounds with TCR CD3 inh; TAMRA-labeled TCR probe fluorescence binding assay; inhibition, % at 9.4 µM; 1,200 compounds, 48% hits
ABHD4 confirm = ABHD4 (mouse) inhibition, FP confirmation | purified mABHD4, FP-Rh probe fluorescence polarization | AID 720658 | shares compounds with mABHD4 FP | inhibition, % at 8.92 µM | 1,800 compounds, 55% hits;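 active = mean inhibition across replicates above the hit cutoff set in the primary screen, cut at about 30% in these data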
SIAE inh conf = confirmation of human SIAE inhibitors | shares compounds with SIAE primary | SIAE FP-Rh activity-based probe, fluorescence polarization | inhibition, % at 9.66 µM | 2,300 compounds, 13% hits | AID 1117263;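 active = mean inhibition of the replicates above the hit cutoff set in the primary screen, cut at about 17% in these data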;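 also: inhibitors lower polarization as more probe stays unbound to SIAE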
Large screens that a line does not name were inactive (follow-up assays come after a bar, where shown). Rule as the data show it, unless noted: active = inhibition above about 19%; inactive = the rest.

CCCn1c(/C=N/Nc2nc3ccccc3[nH]2)nc2ccccc21	none
CC(NC(=O)Nc1ccc(O)cc1)(C(F)(F)F)C(F)(F)F	SIAE primary 26.2, TCR CD3 inh 53.7, mABHD4 FP 65.9 | BSA TAMRA ctr inactive | TCR-CD3 inh conf inactive | ABHD4 confirm inactive | SIAE inh conf inactive
Cc1ccc([C@H]2C(C(=O)O)=CC[C@@H](c3ccc(Cl)cc3)N2S(=O)(=O)c2ccc(C)cc2)cc1	none
COc1cc([N+](=O)[O-])cc(/C=N/NC(=O)c2ccc(NC(=O)c3ccc(C)cc3)cc2)c1O	SIAE primary 18.1, TCR CD3 inh 27.4 | BSA TAMRA ctr inactive | TCR-CD3 inh conf 45.2 | SIAE inh conf inactive
O=C(CCCSc1ccccc1)Nc1nc(-c2ccco2)c(-c2ccco2)s1	SIAE primary 27.8, TCR CD3 inh 23.0 | BSA TAMRA ctr inactive | TCR-CD3 inh conf inactive | SIAE inh conf inactive
O=[N+]([O-])c1cc([N+](=O)[O-])c2nonc2c1Nc1ccc(O)cc1	SIAE primary 20.9, TCR CD3 inh 42.7, mABHD4 FP 45.8 | BSA TAMRA ctr inactive | TCR-CD3 inh conf inactive | ABHD4 confirm inactive | SIAE inh conf inactive
Cn1c(NC(=O)c2ccccc2)nc(Cc2ccccc2)c1-c1ccccc1	none (no result: DAGLB inh, HTRA1 inhibitor, TCR CD3 inh)
Nc1nc2ccccc2[nH]1	none
Cn1ccc2c(N3CCCCCCC3)cc3c(c21)C1CCC3O1 (stereo not drawn)	SIAE primary 49.0, TCR CD3 inh 91.2, mABHD4 FP 39.9 (no result: DAGLB inh, HTRA1 inhibitor) | BSA TAMRA ctr inactive | TCR-CD3 inh conf inactive | ABHD4 confirm inactive | SIAE inh conf inactive
Cc1ccc(C(=O)Nc2nc(-c3ccco3)c(-c3ccco3)s2)o1	SIAE primary 40.8, TCR CD3 inh 30.6, mABHD4 FP 36.0 | BSA TAMRA ctr inactive | TCR-CD3 inh conf inactive | ABHD4 confirm inactive | SIAE inh conf inactive
CCOC(=O)C1=Nc2cccc3c(O)ccc1c23	SIAE primary 29.5, TCR CD3 inh 84.6 (no result: DAGLB inh, HTRA1 inhibitor) | BSA TAMRA ctr 141.0 | TCR-CD3 inh conf 109.7 | SIAE inh conf 18.3
Cn1c(/C=C/c2ccc(Cl)cc2)nc2ccccc2c1=O	mABHD4 FP 57.0 | ABHD4 confirm inactive
C=CCN=C1NC(c2ccccc2C(F)(F)F)C(C(=O)OC)=C(C)N1Cc1ccc(C(F)(F)F)cc1 (stereo not drawn)	none (no result: DAGLB inh, HTRA1 inhibitor)
Nc1c(Br)cc2c([nH]c(=O)c3ccccc32)c1Br	mABHD4 FP 42.5 | ABHD4 confirm 36.8
CCN(CC)CCC(c1ccc2c(c1)OCO2)c1c(OC)cc(OC)c2ccc(=O)oc12 (stereo not drawn)	none
COc1ccc(-n2c(SCC(=O)Nc3cc(C)c(NC(=O)c4ccccc4)cc3OC)nnc2-c2ccccc2F)cc1	none (no result: DAGLB inh, HTRA1 inhibitor, TCR CD3 inh)
COc1ccc(NC(=O)CSc2nc3c(c(=O)n2C)SCC3)cc1OC	none
CCOc1ccc(NC(=O)NNC(=O)c2ccc3ccccc3c2O)cc1	SIAE primary 20.6, TCR CD3 inh 31.5 | BSA TAMRA ctr inactive | TCR-CD3 inh conf 22.7 | SIAE inh conf inactive
CCC(C)Sc1cc(-c2nc3cc(C)ccn3c2NC2CCCCC2)ccc1OC (stereo not drawn)	mABHD4 FP 31.2 | ABHD4 confirm 67.2
CC1=NN(c2ccccc2)C(=O)C1	none
CCn1c2ccccc2c2cc(NC(=O)COC(=O)c3cccc(F)c3)ccc21	none (no result: DAGLB inh, HTRA1 inhibitor, TCR CD3 inh)
O=C(Cc1csc(N2CCOCC2)n1)N/N=C/c1ccc(O)c(O)c1O	SIAE primary 31.1, TCR CD3 inh 41.0 | BSA TAMRA ctr inactive | TCR-CD3 inh conf inactive | SIAE inh conf 17.8
COC(=O)[C@]12C[C@H](CC(=O)NCc3cccs3)C(=O)N(Cc3ccc(Cl)cc3Cl)C1=C[C@H](C(C)C)O[C@@H]2C1CC1	none (no result: DAGLB inh, HTRA1 inhibitor, TCR CD3 inh)
O=C(OCc1cn(Cc2ccc(Cl)cc2)nn1)N1CCOCC1	none (no result: DAGLB inh, HTRA1 inhibitor, TCR CD3 inh)
c1coc(-c2nc(-c3ccco3)c(-c3ccco3)nc2-c2ccco2)c1	HTRA1 inhibitor 74.1, SIAE primary 28.9, TCR CD3 inh 26.5, mABHD4 FP 54.2 | BSA TAMRA ctr inactive | TCR-CD3 inh conf inactive | ABHD4 confirm 43.3 | SIAE inh conf inactive
COc1ccc(/C(C)=N/NC(=S)NCCc2ccccc2)c(O)c1	SIAE primary 24.7, TCR CD3 inh 22.3 | BSA TAMRA ctr inactive | TCR-CD3 inh conf inactive | SIAE inh conf 23.5
CCN(c1ccc(NC(=O)COC(=O)c2ccc(C)s2)cc1)C(C)C	none
CCOC(=O)CCCCCC(=O)Nc1ccc2c(c1)C(=O)N([C@H](C)CO)C[C@@H](C)[C@@H](CN(C)S(=O)(=O)c1ccc(C)cc1)OCCCC[C@H](C)O2	none (no result: DAGLB inh, HTRA1 inhibitor)
CCN1C(=O)/C(=C2\SC(=S)N(NC(=O)c3ccccc3O)C2=O)c2ccccc21	SIAE primary 19.4, TCR CD3 inh 31.4, mABHD4 FP 31.4 | BSA TAMRA ctr inactive | TCR-CD3 inh conf inactive | ABHD4 confirm 73.1 | SIAE inh conf 25.7
Nc1c(C(=O)NCC2CCCO2)sc2nc3c(c(-c4ccco4)c12)CC/C3=C\c1ccco1 (stereo not drawn)	HTRA1 inhibitor 39.8, SIAE primary 22.8, TCR CD3 inh 38.9, mABHD4 FP 31.6 | BSA TAMRA ctr inactive | TCR-CD3 inh conf 24.1 | ABHD4 confirm inactive | SIAE inh conf inactive
O=C(O)C1CCCC2CN3CCc4c([nH]c5ccccc45)C3C(O)C21 (stereo not drawn)	SIAE primary 19.3, TCR CD3 inh 26.7 | BSA TAMRA ctr inactive | TCR-CD3 inh conf inactive | SIAE inh conf inactive
Clc1ccccc1N=Nc1ccccn1	SIAE primary 20.3, TCR CD3 inh 27.6, mABHD4 FP 41.0 | BSA TAMRA ctr inactive | TCR-CD3 inh conf inactive | ABHD4 confirm inactive | SIAE inh conf inactive
CC1=NN(c2ccccc2)C(=O)/C1=C/c1c(O)n(-c2ccc(F)cc2)[nH]c1=O	mABHD4 FP 37.4 | ABHD4 confirm 47.3
Nc1nc(-c2ccc(NC(=O)c3ccco3)cc2)cs1	none
CCc1ccc(CNCC(=O)N2CCC3(CC2)OCCO3)s1	none (no result: DAGLB inh, HTRA1 inhibitor, TCR CD3 inh)
COc1ccc(C(=O)NC(=S)NNC(=O)c2ccco2)cc1	none
O=C1C=CC(=O)c2c(O)c(N3CCN(CCOCCO)CC3)c(Br)c(O)c21	SIAE primary 24.2, TCR CD3 inh 75.3, mABHD4 FP 46.4 | BSA TAMRA ctr inactive | TCR-CD3 inh conf 48.3 | ABHD4 confirm 72.2 | SIAE inh conf inactive
CN(C)/C=C1\C=C2C(=O)c3ccccc3N2C1=O	SIAE primary 20.9, TCR CD3 inh 39.1 | BSA TAMRA ctr 113.1 | TCR-CD3 inh conf 74.3 | SIAE inh conf 37.7
Cc1cc(O)ccc1N/C=C1\CCCC1=O	SIAE primary 46.1, TCR CD3 inh 33.7, mABHD4 FP 69.1 | BSA TAMRA ctr inactive | TCR-CD3 inh conf inactive | ABHD4 confirm inactive | SIAE inh conf inactive

Screening data (PubChem BioAssay)
